Calls of active or inactive are those of the source. No cut-off for these calls is given here.
How the values were obtained:
[1] = test system: Mus musculus; assay: Antiinflammatory activity in PGE2-induced paw edema in Balb/c mouse assessed as inhibition of paw edema at 100 mg/kg, ip administered 1 hr prior to PGE2 challenge and measured after 1 hr relative to control; format: functional; settings: time 2 hrs
Summary of the method: (§1)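 BALB/c mice of either sex (30–35 g), 8 per group, dosed i.p. with 10% DMSO, reference drug or compound (100 mg/kg). After 1 h, subplantar irritant: PGE2 0.01 µg/ml, bradykinin 20 µg/ml, histamine 0.1 ml of 1 mg/ml, or leukotriene 10 µg/ml.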

[2] = test system: Mus musculus; assay: Antiinflammatory activity in histamine-induced paw edema in Balb/c mouse assessed as inhibition of paw edema at 100 mg/kg, ip administered 1 hr prior to histamine challenge and measured after 4 hrs relative to control; format: functional; settings: time 5 hrs; summary of the method: as §1
[3] = test system: Mus musculus; assay: Antiinflammatory activity in PGE2-induced paw edema in Balb/c mouse assessed as inhibition of paw edema at 100 mg/kg, ip administered 1 hr prior to PGE2 challenge and measured after 4 hrs relative to control; format: functional; settings: time 5 hrs; summary of the method: as §1
[4] = test system: Mus musculus; assay: Antiinflammatory activity in leukotriene-induced paw edema in Balb/c mouse assessed as inhibition of paw edema at 100 mg/kg, ip administered 1 hr prior to leukotriene challenge and measured after 2 hrs relative to control; format: functional; settings: time 3 hrs; summary of the method: as §1
[5] = test system: Mus musculus; assay: Antiinflammatory activity in PGE2-induced paw edema in Balb/c mouse assessed as inhibition of paw edema at 100 mg/kg, ip administered 1 hr prior to PGE2 challenge and measured after 5 hrs; format: functional, organism-based; settings: time 6.0 hrs; summary of the method: as §1
[6] = Antiinflammatory activity assessed as inhibition of heat-induced albumin denaturation preincubated for 20 mins followed by heating at 51 degC and measured after 3 mins by UV-vis spectrophotometric method
[7] = test system: Mus musculus; assay: Antiinflammatory activity in leukotriene-induced paw edema in Balb/c mouse assessed as inhibition of paw edema at 100 mg/kg, ip administered 1 hr prior to leukotriene challenge and measured after 3 hrs relative to control; format: functional; settings: time 4 hrs; summary of the method: as §1
[8] = test system: Mus musculus; assay: Antiinflammatory activity in PGE2-induced paw edema in Balb/c mouse assessed as inhibition of paw edema at 100 mg/kg, ip administered 1 hr prior to PGE2 challenge and measured up to 5 hrs relative to control; format: functional; settings: time 2-6 hrs; summary of the method: as §1
[9] = test system: Mus musculus; assay: Antiinflammatory activity in histamine-induced paw edema in Balb/c mouse assessed as inhibition of paw edema at 100 mg/kg, ip administered 1 hr prior to histamine challenge and measured after 1 hr relative to control; format: functional; settings: time 2 hrs; summary of the method: as §1
[10] = test system: Mus musculus; assay: Antiinflammatory activity in histamine-induced paw edema in Balb/c mouse assessed as inhibition of paw edema at 100 mg/kg, ip administered 1 hr prior to histamine challenge and measured after 5 hrs; format: functional, organism-based; settings: time 6.0 hrs; summary of the method: as §1

Structure (SMILES) | inhibition in vivo at 100 mg/kg [1] [%] | inhibition in vivo at 100 mg/kg [2] [%] | inhibition in vivo at 100 mg/kg [3] [%] | inhibition in vivo at 100 mg/kg [4] [%] | inhibition [5] | IC50 [6] [µM] | inhibition in vivo at 100 mg/kg [7] [%] | inhibition in vivo at 100 mg/kg [8] [%] | inhibition in vivo at 100 mg/kg [9] [%] | inhibition [10]
O=C1CCCCC1C1CC(=O)N(Cc2ccccc2)C1=O (stereo not given) | 50.5 | 17.1 | 64.6 | 60.1 | Active | 24.5 | – | – | – | –
Cc1ccc(C(=O)CC2CC(=O)N(c3ccc(S(N)(=O)=O)cc3)C2=O)cc1 (stereo not given) | – | – | – | – | – | – | 74.4 | 61.6 | 32.4 | Active
